# The list is not random: actives were taken first. Their share in the collection is about 1.3%.
# PP5 inh: PP5 phosphatase inhibitors, primary screen, biochemical, fluorescence | actives 0.18% (n = 320,000) | purified PP5c, OMFP substrate fluorescence | Serine/threonine-protein phosphatase 5 (Homo sapiens), P53041 | inhibition, % at 6.7 µM;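 active means inhibition above the campaign's mean inhibition across all tested compounds plus 3 SD, cut at about 9.5% in these data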;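 further: 0% = DMSO only and 100% = 100 µM cantharidin control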
# Target sequence (P53041 whole entry, looked up): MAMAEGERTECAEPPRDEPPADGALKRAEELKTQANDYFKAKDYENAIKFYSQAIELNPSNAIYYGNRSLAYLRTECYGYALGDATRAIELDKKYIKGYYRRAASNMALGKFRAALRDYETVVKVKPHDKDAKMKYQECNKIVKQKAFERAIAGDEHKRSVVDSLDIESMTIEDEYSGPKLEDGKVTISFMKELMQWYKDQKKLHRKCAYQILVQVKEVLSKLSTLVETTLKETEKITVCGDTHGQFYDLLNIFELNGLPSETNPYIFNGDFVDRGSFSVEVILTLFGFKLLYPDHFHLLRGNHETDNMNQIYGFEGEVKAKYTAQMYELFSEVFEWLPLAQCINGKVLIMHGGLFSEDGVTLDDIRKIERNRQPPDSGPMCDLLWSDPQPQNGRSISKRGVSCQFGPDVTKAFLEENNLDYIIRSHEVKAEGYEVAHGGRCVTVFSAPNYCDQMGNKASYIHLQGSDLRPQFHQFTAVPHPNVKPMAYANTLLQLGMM
# NR2E3 ag-1: NR2E3 agonists in two-hybrid cells, primary screen, cell-based, luminescence, CHO-S, Gal4-NCOR/VP16-NR2E3; Photoreceptor-specific nuclear receptor (Homo sapiens), Q9Y5X4; luciferase; inhibition of corepressor binding, % at 3.98 µM; actives 0.35% (n = 360,000);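 active means inhibition above the mean of all tested compounds plus 3 SD, cut at about 70% in these data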;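 further: 0% = DMSO with NR2E3 transfected cells and 100% = cells lacking NR2E3 construct; higher means lower luciferase signal from less NR2E3 corepressor binding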
# PP1 inh: PP1-alpha phosphatase inhibitors, primary screen, counter-screen for PP5 inhibitor project, biochemical, fluorescence, OMFP substrate, single point; Serine/threonine-protein phosphatase PP1-alpha catalytic subunit (Homo sapiens), P62136; actives 0.9% (n = 320,000); inhibition, % at 6.7 µM; purified PP1alpha; AID 2235, 2010;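 active means inhibition above the mean inhibition of all tested compounds plus 3 SD, computed separately for each screening campaign, cut at about 15% in these data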
# NR2E3 ag-2: inhibitors of NR2E3-RetCOR corepressor binding, primary screen, NR2E3 agonist project, biochemical, TR-FRET, GST-NR2E3, biotin-RetCOR; Photoreceptor-specific nuclear receptor (Homo sapiens), Q9Y5X4; 1536-well; inhibition of corepressor binding, % at 4.78 µM; actives 0.12% (n = 320,000);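 active means percent inhibition above the cutoff of mean plus 3 SD of all tested compounds, set per screening campaign, cut at about 20% in these data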;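 further: 0% = DMSO wells and 100% = biotin wells as full block of FRET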
#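 Material: NR2E3–RetCOR corepressor complex / Amount: 1.35 nM GST-NR2E3 / Medium: Tris pH 7.5 / Compound: single nominal compound dose of 4.8 µM / Incubation: 5 h at 4 °C / Technique: TR-FRET, Eu(K)-anti-GST donor, streptavidin-D2 acceptor, ex 340, em 617/671 nm / Read-out basis: percent loss of FRET ratio relative to control wells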
# PP1 confirm: PP1 phosphatase inhibitors, confirmation, biochemical, fluorescence, OMFP substrate, triplicate | shares compounds with PP1 inh | purified PP1alpha | inhibition, % at 6.7 µM | actives 52% (n = 1,900) | AID 2358, 2010;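 active means mean PP1 inhibition above a set limit taken from the earlier primary screen, cut at about 15% in these data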
# PP5 counter: PP5 phosphatase inhibition by PP1 hits, confirmation, counter-screen for PP1 inhibitor project, biochemical, fluorescence, triplicate; shares compounds with PP1 inh; purified PP5c, OMFP fluorescence; inhibition, % at 6.7 µM; actives 4% (n = 1,900);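 active means mean PP5 inhibition over triplicate wells above about 9.5% taken from the earlier PP1 screen, limit read from the data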
# NR2E3 ag confirm-1: NR2E3 agonists, confirmation, biochemical, TR-FRET; shares compounds with NR2E3 ag-2; cell-free NR2E3 corepressor release, 5 h; activation (reported as inhibition), % at 3.98 µM; actives 39% (n = 360); in the data active means activation above about 20%
# PPARg-NCOR2 ctr: agonists of PPARg-NCOR2 corepressor interaction, counter-screen for NR2E3 agonist project, biochemical, TR-FRET. AID 504787, 2011. actives 45% (n = 360). TR-FRET PPARg-NCOR2 coregulator interaction. shares compounds with NR2E3 ag-2. inhibition, % at 3.98 µM; in the data active means inhibition above about 20%;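 further: 0% = DMSO vehicle and 100% = wells without protein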
# NR2E3 ag confirm-2: NR2E3 agonist confirmation in cells, cell-based, luminescence, CHO-S two-hybrid. shares compounds with NR2E3 ag-1. CHO-S mammalian two-hybrid NR2E3-NCOR, luciferase luminescence. inhibition, % at 3.98 µM. actives 51% (n = 2,300). AID 624378, 2012;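 active means average inhibition above a cutoff equal to the mean inhibition of all tested compounds plus one SD, cut at about 70% in these data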;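 further: 0% = DMSO in NR2E3 cells and 100% = DMSO in cells lacking NR2E3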
# GAL4-VP16 luc: GAL4-VP16 reporter modulators, confirmation, counter-screen for NR2E3 agonist project, cell-based, luminescence, CHO-S, high throughput; shares compounds with NR2E3 ag-1; inhibition, % at 3.98 µM; actives 29% (n = 2,300); CHO-S GAL4-VP16 luciferase reporter;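 active means mean inhibition above a cutoff equal to the average over all tested compounds plus one standard deviation, cut at about 70% in these data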;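 further: luciferase from a UAS reporter driven by GAL4-VP16 transactivation; 0% = DMSO with VP16-transfected cells and 100% = DMSO with cells lacking VP16; higher means less reporter light so more repression of VP16 activity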
# Active calls of the source: *; / = no result shown.
SMILES,PP5 inh,NR2E3 ag-1,PP1 inh,NR2E3 ag-2,NR2E3 ag confirm-1,PPARg-NCOR2 ctr,others
CC(C)c1cc2c(c(O)c1O)[C@@]13CCCC(C)(C)C1CC2OC3=O (some centres undefined),0,85*,44*,2,/,/,PP1 confirm=2;PP5 counter=-4;NR2E3 ag confirm-2=92*;GAL4-VP16 luc=-5
COc1ccc(C=NNC(=S)NC23CC4CC(CC(C4)C2)C3)cc1OC,/,64,/,/,/,/,NR2E3 ag confirm-2=2;GAL4-VP16 luc=12
Cc1ccccc1Nc1c(-c2ccccn2)nc2ccccn12,3,76*,34*,-2,/,/,PP1 confirm=12;PP5 counter=2;NR2E3 ag confirm-2=35;GAL4-VP16 luc=2
Cc1ccc(-c2nc(NC(=O)c3nn(C)cc3[N+](=O)[O-])sc2C)cc1,1,5,1,-3,/,/,
O=S(=O)(Nc1cc2nc3ccccc3nc2n1Cc1ccccc1)c1ccc(Cl)cc1,10,-31,13,33*,5,1,
COc1ccc(-c2nnc(NC(=O)c3ccc(S(=O)(=O)N4CCCc5ccccc54)cc3)o2)cc1,0,-17,29*,-1,/,/,PP1 confirm=40*;PP5 counter=4
O=C1CSC(=S)N1Cc1cccs1,/,-2,/,/,/,/,
COc1ccc(S(=O)(=O)N(C)C)cc1NC(=O)c1ccc(OCC2CCCO2)cc1 (centres undefined),/,3,/,/,/,/,
O=C(COc1ccc(Cl)cc1)OCC(=O)N1CCOCC1,/,-10,/,/,/,/,
Cc1ccc(-c2ccccc2[C@@H]2C[C@H]3CN(C)C(=O)[C@]34CCCN24)o1,1,-18,1,4,/,/,
O=S(=O)(O)c1cc(O)c2c(O)c(N=Nc3cc(Cl)ccc3O)c(S(=O)(=O)O)cc2c1,8,-51,11,-2,/,/,
Cc1cc(C(=O)OCC(=O)c2ccc(Br)s2)no1,3,-10,2,25*,6,14,
CC(Sc1cnc2ccccc2n1)C(=O)O (centres undefined),-2,-5,18*,30*,6,9,
CCCCc1nnc(NC(=O)CSc2nc(O)c(Cc3ccccc3)c(=O)[nH]2)s1,-7,27,-5,26*,-6,-5,
CSCC[C@H]1COC[C@@H](Cc2ccccc2)N1c1ccccc1,/,-4,/,/,/,/,
Cc1onc(-c2c(F)cccc2Cl)c1C(=O)Nc1nnc(C(F)(F)F)s1,0,92*,-1,23*,20*,-11,NR2E3 ag confirm-2=96*;GAL4-VP16 luc=77*
NC(=O)CSc1nc(O)cc(=O)n1-c1ccccc1,-1,2,-3,-2,/,/,
COc1ccc(O)c(/C=N/NC(=S)NCCc2ccccc2)c1,6,35,3,4,/,/,
COc1ccc(S(=O)(=O)N/N=C\c2ccc3c(c2)OCO3)c(OC)c1,/,55,/,/,/,/,NR2E3 ag confirm-2=15;GAL4-VP16 luc=52
Cc1ccn2c(Nc3ccccc3C)c(-c3ccccn3)nc2c1,4,97*,32*,1,/,/,PP1 confirm=39*;PP5 counter=3;NR2E3 ag confirm-2=44;GAL4-VP16 luc=8
CCc1cccc(NC(=O)CCCCCC2NC(=O)NC2C)c1 (centres undefined),2,-7,-3,86*,90*,92*,
COc1cccc(CNC(=O)CCCn2c(=S)[nH]c3cc4c(cc3c2=O)OCO4)c1,1,-2,1,26*,31*,36*,
CC(C)(C)c1ccc(CC(=O)N2CCC2(C)C(=O)Nc2ccc3[nH]ncc3c2)cc1 (centres undefined),/,57,/,/,/,/,NR2E3 ag confirm-2=37;GAL4-VP16 luc=45
COc1cc2oc(=O)c(Br)c(C)c2c(OC)c1OC,1,-11,0,20*,8,6,
O=C(CCCCN1CCCCC1)c1ccccc1,2,-18,-3,-1,/,/,
SMILES,PP5 inh,NR2E3 ag-1,PP1 inh,NR2E3 ag-2,NR2E3 ag confirm-1,PPARg-NCOR2 ctr,others
CN(C)c1nc(-c2ccccn2)nnc1-c1ccccc1,-1,10,-2,2,/,/,
COc1cccc(C(C)(O)c2nc(/C=C/c3ccccc3)cs2)c1 (centres undefined),/,24,/,/,/,/,
CNc1nc(-c2ccc(S(=O)(=O)N3CCCCC3)cc2)cs1,2,54,1,7,/,/,NR2E3 ag confirm-2=-27;GAL4-VP16 luc=-7
Cc1ccc(C(=O)C2=C(O)C(=O)N(Cc3cccnc3)C2c2ccc(Br)cc2)o1 (centres undefined),3,16,19*,21*,22*,18,
COc1ccccc1CNc1ncnc2cc(Cl)ccc12,/,9,/,/,/,/,
CCc1oc2ccccc2c1C(=O)c1cc(Br)c(O)c(Br)c1,1,92*,12,38*,31*,45*,NR2E3 ag confirm-2=98*;GAL4-VP16 luc=79*
CCOc1cc(/C=N/Nc2cc(C)nc(-n3nc(C)cc3C)n2)ccc1O,2,90*,23*,0,/,/,PP1 confirm=22*;PP5 counter=3;NR2E3 ag confirm-2=3;GAL4-VP16 luc=-11
COc1ccc(CN2C(=O)Cc3c2nc(N)c2c(N)nc(N4CCOCC4)c(C#N)c32)cc1,6,-7,18*,-1,/,/,PP1 confirm=4;PP5 counter=14*
COCC(Cc1ccccc1)NC(=O)Cn1cc(C)c(=O)[nH]c1=O (centres undefined),/,-31,/,/,/,/,
Cn1c2ccccc2c2cnn(CC(=O)Nc3ccc(Cl)cc3)c(=O)c21,1,4,18*,1,/,/,PP1 confirm=14;PP5 counter=0

# From PubChem
